ChEMBL document CHEMBL3098010, “Synthesis and biological evaluation of 3-hydroxymethyl-5-(1H-1,2,3-triazol) isoxazolidines” (Bioorg Med Chem, 2013)
Calls of active or inactive are those of the source. The calls are words filed in the database; no cut-off is given here.

How the values were obtained:
[1] = tested on: 8305C; test: Induction of apoptosis in human 8305C cells assessed as caspase-3 positive cells at 5 uM after 24 hrs by immunohistochemical analysis; type: functional, cell-based
Method in brief: (§1)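 Cells on chamber slides are treated 24 h with 5 µM compound, then fixed in 4% paraformaldehyde for 20 min. Unspecific sites are blocked with 1% NGS for 1 h, then cells are incubated overnight at 37 °C with mouse anti-caspase-3 (1:200) and a TRITC anti-mouse secondary. Caspase-3-positive cells are counted by fluorescence microscopy in four fields per coverslip across four experiments.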

[2] = tested on: FTC-133; test: Induction of apoptosis in human FTC-133 cells assessed as caspase-3 positive cells at 5 uM after 24 hrs by immunohistochemical analysis; type: functional, cell-based; method in brief: as §1
[3] = tested on: 8305C; test: Cytotoxicity against human 8305C cells after 24 hrs by MTT assay; type: functional, cell-based
Method in brief: (§2)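 FTC-133 (DMEM, 2 mM GlutaMAX, 10% FBS) and 8305C (MEM, 2 mM GlutaMAX, 10% FBS, 1% non-essential amino acids) cells are exposed to compound at 0.5–20 µM for 24 h at 37 °C, 5% CO2. MTT is added (20 µL of 0.5% in PBS, pH 7.4) for 1 h, then dissolved in DMSO and read at 570 nm. IC50 is taken graphically from dose–effect curves. Mean of four independent experiments in triplicate.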

[4] = tested on: FTC-133; test: Cytotoxicity against human FTC-133 cells after 24 hrs by MTT assay; type: functional, cell-based; settings: FTC-133, 24 h; method in brief: as §2
[5] = tested on: 8305C; test: Induction of apoptosis in human 8305C cells assessed as DNA fragmentation at 5 uM after 24 hrs by TUNEL assay (reference value: 2 +/- 1%); type: functional
[6] = tested on: FTC-133; test: Induction of apoptosis in human FTC-133 cells assessed as DNA fragmentation at 5 uM after 24 hrs by TUNEL assay (reference value: 3 +/- 1%); type: functional

| Structure (SMILES) | Activity [1] | Activity [2] | IC50 [3] [µM] | IC50 [4] [µM] | Activity [5] [%] | Activity [6] [%] |
| --- | --- | --- | --- | --- | --- | --- |
| CN1O[C@@H](n2cc(-c3ccc(F)cc3)nn2)C[C@@H]1CO | Active | Active | 6.76 | 6.07 | – | – |
| COc1ccc(-c2cn([C@@H]3C[C@H](CO)N(C)O3)nn2)cc1 (relative stereo) | Active | Active | 7.18 | 6.48 | – | – |
| CN1O[C@@H](n2cc(-c3ccccc3)nn2)C[C@@H]1CO (relative stereo) | Active | Active | 7.14 | 6.03 | – | – |
| CN1O[C@H](n2cc(-c3ccccc3)nn2)C[C@@H]1CO (relative stereo) | Active | Active | 8.76 | 6.33 | – | – |
| CN1O[C@@H](n2ccnn2)C[C@@H]1CO (relative stereo) | Active | Active | 7.96 | 6.53 | – | – |
| CN1O[C@H](n2ccnn2)C[C@@H]1CO (relative stereo) | Active | Active | 8.13 | 6.3 | – | – |
| CCCc1cn([C@H]2C[C@H](CO)N(C)O2)nn1 (relative stereo) | Active | Active | 5.82 | 3.87 | 90 | 95 |
| CCCc1cn([C@@H]2C[C@H](CO)N(C)O2)nn1 (relative stereo) | Active | Active | 6.87 | 4.71 | – | – |
| COc1ccc(-c2cn([C@H]3C[C@H](CO)N(C)O3)nn2)cc1 (relative stereo) | Active | Active | 8.01 | 7 | – | – |
| CCCCCc1ccc(-c2cn([C@H]3C[C@H](CO)N(C)O3)nn2)cc1 (relative stereo) | Active | Active | 5.96 | 3.95 | – | – |
| CCCCCc1ccc(-c2cn([C@@H]3C[C@H](CO)N(C)O3)nn2)cc1 (relative stereo) | Active | Active | 6.24 | 4.49 | – | – |
| CN1O[C@H](n2cc(-c3ccc(F)cc3)nn2)C[C@@H]1CO (relative stereo) | Active | Active | 6.85 | 5.85 | – | – |
| Nc1ccn([C@@H]2O[C@H](CO)[C@@H](O)C2(F)F)c(=O)n1 [GEMCITABINE] | Active | Active | 4.53 | 3.36 | – | – |
